Assay results published in article PMC10413468 (ACS Omega, 2023).

Columns and labels:
[1] = tested on: A549 (human lung cancer) cells; assay: MTT cytotoxicity assay, A549; assay type: cell-based
Method in brief: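 A549 lung cancer cells grown in low-glucose DMEM with 10% FBS and penicillin/streptomycin (37 °C, 5% CO2). Plated at 1 × 10^4 cells/well. Treated 48 h with dicopper complexes (1–400 or 1–1000 μM) or cisplatin (0.1–20 μM). Wells rinsed with PBS, then MTT 0.5 mg mL–1 for 3 h and DMSO. IC50 from viability vs log[conc]; ≥3 repeats, mean ± SD. SF = IC50(WI-38)/IC50(A549).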

[2] = tested on: 2C6 (human embryonic pancreas normal) cells; assay: MTT cytotoxicity assay, 2C6; assay type: cell-based; conditions: read-out: IC50 2C6 (normal), pancreas, 48 h, mean ± SD
Method in brief: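 2C6 pancreas normal cells kept in Ham F10 with 10% newborn calf serum, 5% FBS, 2.5% horse serum and penicillin/streptomycin at 37 °C, 5% CO2. Seeded at 1 × 10^4 cells/well. Exposed 48 h to dicopper complexes (1–400 or 1–1000 μM) or cisplatin (0.1–20 μM); medium-only controls. PBS rinses, MTT 0.5 mg mL–1 for 3 h, DMSO solubilisation. IC50 from viability vs log[conc]; ≥3 repeats, mean ± SD.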

[3] = tested on: HeLa (human cervical cancer) cells; assay: MTT cytotoxicity assay, HeLa; assay type: cell-based; conditions: read-out: IC50 HeLa (cancer), cervical, 48 h, mean ± SD
Method in brief: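 HeLa cervical cancer cells maintained in high-glucose D-MEM with 10% FBS and penicillin/streptomycin at 37 °C, 5% CO2. 1 × 10^4 cells/well incubated 48 h with dicopper complexes (1–400 or 1–1000 μM) or cisplatin (0.1–20 μM); blank and control wells got medium only. PBS wash, MTT (0.5 mg mL–1, 3 h), formazan dissolved in DMSO. IC50 from viability vs log[conc]; ≥3 repeats, mean ± SD.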

[4] = tested on: PK-59 (pancreas cancer) cells; assay: MTT cytotoxicity assay, PK-59; assay type: cell-based, human
Method in brief: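 PK-59 pancreas cancer cells cultured in RPMI 1640 with 10% FBS and penicillin/streptomycin (37 °C, humidified 5% CO2). 1 × 10^4 cells/well exposed 48 h to dicopper complexes (1–400 or 1–1000 μM) or cisplatin (0.1–20 μM). After PBS rinses, MTT 0.5 mg mL–1 for 3 h, then DMSO. IC50 from viability vs log[conc]; ≥3 repeats, mean ± SD. SF = IC50(2C6)/IC50(PK-59).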

[5] = tested on: WI-38 (human lung fibroblast normal) cells; assay: MTT cytotoxicity assay, WI-38; assay type: cell-based; conditions: read-out: IC50 WI-38 (normal), lung, 48 h, mean ± SD
Method in brief: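 WI-38 lung fibroblast normal cells grown in Eagle's MEM with 10% FBS and penicillin/streptomycin at 37 °C, 5% CO2. 1 × 10^4 cells/well given dicopper complexes (1–400 or 1–1000 μM) or cisplatin (0.1–20 μM) for 48 h; medium-only controls. PBS rinses, MTT 0.5 mg mL–1 for 3 h, DMSO solubilisation. IC50 from viability vs log[conc]; ≥3 repeats, mean ± SD.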

N.N.[Cl][Pt][Cl] [cisplatin]
SF (selectivity factor), lung ([1]; (IC50 of normal cells)/(IC50 of cancer cells), WI-38/A549, 48 h): 2.5 | IC50 ([1]; read-out: IC50 A549 (cancer), lung, MTT assay, 48 h, mean ± SD): 1830 ± 30 nM | IC50 [2]: 1150 ± 80 nM | IC50 [3]: 930 ± 10 nM | SF (selectivity factor), pancreas ([4]; (IC50 of normal cells)/(IC50 of cancer cells), 2C6/PK-59, 48 h): 0.6 | IC50 ([4]; read-out: IC50 PK-59 (cancer), pancreas, MTT assay, 48 h, mean ± SD): 2010 ± 20 nM | IC50 [5]: 4550 ± 30 nM
